The values below come from ChEMBL document CHEMBL2375288, “Synthesis and pharmacokinetic profile of highly deuterated brecanavir analogs” (Eur J Med Chem, 2013).

Series [1] deals with Rattus norvegicus. In words: Dose-normalized AUC in rat at 0.25 mg/kg, iv. It counts as ADME, organism-based. Details: dose 0.25 mg/kg, route intravenous. The following applies: in vivo. A digest of the protocol: (§1)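 Intravenous dosing at 0.25 mg/kg in fed rats, given as a solution in DMSO/solutol/mannitol (2.5/10/87.5).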
The nature of series [2]: Half life in rat at 0.25 mg/kg, iv. To be noted: in vivo. Details: dose 0.25 mg/kg, route intravenous. It is filed as ADME, organism-based. Summed up:
as §1

Series [3] is described as follows: Plasma clearance in rat at 0.25 mg/kg, iv. It is filed as ADME, organism-based. Details: dose 0.25 mg/kg, route intravenous. A digest of the protocol: as §1
Series [4] relates to Rattus norvegicus. In words: Dose-normalized AUC in rat at 0.25 mg/kg, iv co-administered with 4 mg/kg of ritonavir. It is filed as ADME, organism-based. The following applies: in vivo. A digest of the protocol:
(§2)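 Fed rats received 0.25 mg/kg intravenously as a DMSO/solutol/mannitol (2.5/10/87.5) solution, with ritonavir co-administered at 4 mg/kg.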

A short description of series [5]: Plasma clearance in rat at 0.25 mg/kg, iv co-administered with 4 mg/kg of ritonavir. It is filed as ADME, organism-based. A digest of the protocol: as §2
Series [6] can be described thus: Half life in rat at 0.25 mg/kg, iv co-administered with 4 mg/kg of ritonavir. It counts as ADME, organism-based. The following applies: in vivo. A digest of the protocol:
as §2

Series [7] relates to Hepatocyte. In words: Drug metabolism in rat hepatocytes assessed as formation of -[2H]-6-(5-((N-((2R,3S)-3-(((3R,3aS,6aR)-hexahydrofuro[2,3-b]furan-3-yloxy)carbonylamino)-2-hydroxy-4-(4-((2-methylthiazol-4-yl)methoxy)phenyl)butyl)-N-isobutylsulfamoyl)methyl)-2-methoxyphenoxy)-3,4,5-trihydroxytetrahydro-2H-pyran-2-carboxylic acid at 10 uM after 4 hrs by LC/MS/MS analysis. It counts as ADME, cell-based.

Series [8] relates to Hepatocyte. Put plainly: Drug metabolism in human hepatocytes assessed as formation of -[2H]-(3R,3aS,6aR)-hexahydrofuro[2,3-b]furan-3-yl (2S,3R)-4-(1-(3,4-dihydroxyphenyl)-N-isobutylmethylsulfonamido)-3-hydroxy-1-(4-((2-methylthiazol-4-yl)methoxy)phenyl)butan-2-ylcarbamate at 10 uM after 4 hrs by LC/MS/MS analysis. It is filed as ADME, cell-based.

In general, half-life refers to the time in which the quantity being followed falls by half. One may read the clearance as a measure of how efficiently the substance is removed, as volume per time. In the series on Rattus norvegicus [1], `[2H]C1([2H])C[C@@H]2[C@H](O1)OC([2H])([2H])[C@]2([2H])OC(=O)N[C@@H](Cc1ccc(OC([2H])([2H])c2csc(C)n2)cc1)[C@]([2H])(O)CN(C([2H])([2H])C([2H])(C([2H])([2H])[2H])C([2H])([2H])[2H])S(=O)(=O)c1ccc2c(c1)OC([2H])([2H])O2` came in with an AUC/dose of 59 ng·h/mL/mg. The same molecule had a half-life in series [2] of 12 min. The molecule further yielded a clearance in series [3] of 59 mL/min/kg.
On to `Cc1nc(COc2ccc(C[C@H](NC(=O)O[C@H]3CO[C@H]4OCC[C@H]43)[C@H](O)CN(CC(C)C)S(=O)(=O)c3ccc4c(c3)OCO4)cc2)cs1` [BRECANAVIR], for which the results for the AUC/dose with Rattus norvegicus [4] and with Rattus norvegicus [1] were 774 ng·h/mL/mg and 66 ng·h/mL/mg, respectively. For the same molecule, the values for the clearance in series [5] and in series [3] were 5.4 mL/min/kg and 65 mL/min/kg, respectively. Moreover, the half-life in series [2] is 12 min; in series [6], 132 min.
For `[2H]C1([2H])Oc2ccc(S(=O)(=O)N(C[C@@]([2H])(O)[C@H](Cc3ccc(OC([2H])([2H])c4csc(C)n4)cc3)NC(=O)O[C@@]3([2H])CO[C@@]4([2H])OCC[C@H]43)C([2H])([2H])C([2H])(C([2H])([2H])[2H])C([2H])([2H])[2H])cc2O1`, the Stability entry in the series on Hepatocyte [7] and with Hepatocyte [8] was “Unstable” each time. The AUC/dose with Rattus norvegicus [1] was 64 ng·h/mL/mg. The half-life in series [2] is 12 min. For the same molecule, in series [3], the clearance was 64 mL/min/kg.
